Measured values published in ChEMBL document CHEMBL1124273, “Synthesis and antiviral activity of certain 4-substituted and 2,4-disubstituted 7-[(2-hydroxyethoxy)methyl]pyrrolo[2,3-d]pyrimidines” (J Med Chem, 1988).

System: not listed separately
Test: The compound was tested for cytotoxicity against BSC1 cell
Format: functional, cell-based
Conditions: Cercopithecidae, BSC-1
Method in brief: (§1)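 Visual cytotoxicity was scored on uninfected cells in the plaque-reduction plates: BSC-1 (HSV-1 assay) or HFF (HCMV assay), both grown in MEM(E) with 10% FBS. Cells were examined at 35- and 60-fold magnification and scored 0 to 4+ on the day of staining for plaque counting. The highest concentration tested was 100 μM.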

SMILES | IC50 [µM]
COc1nc(N)c2ccn(COCCO)c2n1 | > 100
CSc1nc(N)c2ccn(COCCO)c2n1 | > 100
Nc1ncnc2c1ccn2COCCO | > 100
CS(=O)(=O)c1nc(N)c2ccn(COCCO)c2n1 | > 100
Nc1nc(Cl)nc2c1ccn2COCCO | > 100
Nc1nc(N)c2ccn(COCCO)c2n1 | > 100
CSc1nc(Cl)c2ccn(COCCO)c2n1 | > 100
CC(=O)Nc1nc(Cl)c2ccn(COCCO)c2n1 | > 100
CC(=O)OCCOCn1ccc2c(Cl)nc(Cl)nc21 | > 100
Nc1nc(O)nc2c1ccn2COCCO | > 100
OCCOCn1ccc2c(Cl)nc(Cl)nc21 | > 100
Nc1nc2c(ncn2COCCO)c(=O)[nH]1 [ACYCLOVIR] | > 100
Nc1nc2c(ncn2COC(CO)CO)c(=O)[nH]1 [GANCICLOVIR] | > 100

System: Cytomegalovirus
Test: Inhibitory activity against human cytomegalovirus determined by plaque reduction assay
Format: functional, organism-based
Conditions: Human betaherpesvirus 5

SMILES | IC50 [µM]
COc1nc(N)c2ccn(COCCO)c2n1 | > 100
CS(=O)(=O)c1nc(N)c2ccn(COCCO)c2n1 | > 100
Nc1nc(N)c2ccn(COCCO)c2n1 | > 100
CSc1nc(Cl)c2ccn(COCCOC(C)=O)c2n1 | > 100
CC(=O)Nc1nc(Cl)c2ccn(COCCO)c2n1 | > 100
Nc1nc(O)nc2c1ccn2COCCO | > 100
Nc1nc2c(ncn2COCCO)c(=O)[nH]1 [ACYCLOVIR] | 63
Nc1nc2c(ncn2COC(CO)CO)c(=O)[nH]1 [GANCICLOVIR] | 8.8

Results, then the molecule that gave them:

IC50 [µM] | SMILES
> 100 | CSc1nc(N)c2ccn(COCCO)c2n1
> 100 | Nc1ncnc2c1ccn2COCCO
> 100 | Nc1nc(Cl)nc2c1ccn2COCCO
> 100 | CSc1nc(Cl)c2ccn(COCCO)c2n1
40 | CC(=O)OCCOCn1ccc2c(Cl)nc(Cl)nc21
37 | OCCOCn1ccc2c(Cl)nc(Cl)nc21

System: HFF
Test: The compound was tested for cytotoxicity against human foreskin fibroblast cell
Format: functional, cell-based
Conditions: not given
Method in brief: as §1

SMILES | IC50 [µM]
COc1nc(N)c2ccn(COCCO)c2n1 | > 100
CSc1nc(N)c2ccn(COCCO)c2n1 | > 100
Nc1ncnc2c1ccn2COCCO | > 100
CS(=O)(=O)c1nc(N)c2ccn(COCCO)c2n1 | > 100
Nc1nc(Cl)nc2c1ccn2COCCO | > 100
Nc1nc(N)c2ccn(COCCO)c2n1 | > 100
CSc1nc(Cl)c2ccn(COCCOC(C)=O)c2n1 | 100
CSc1nc(Cl)c2ccn(COCCO)c2n1 | 30
CC(=O)Nc1nc(Cl)c2ccn(COCCO)c2n1 | > 100
CC(=O)OCCOCn1ccc2c(Cl)nc(Cl)nc21 | 100
Nc1nc(O)nc2c1ccn2COCCO | > 100
OCCOCn1ccc2c(Cl)nc(Cl)nc21 | 100
Nc1nc2c(ncn2COCCO)c(=O)[nH]1 [ACYCLOVIR] | > 100
Nc1nc2c(ncn2COC(CO)CO)c(=O)[nH]1 [GANCICLOVIR] | > 100

System: Human alphaherpesvirus 1
Test: Antiviral activity against Herpes simplex virus type 1 determined by plaque reduction assay
Format: functional, organism-based
Conditions: not given

SMILES | IC50 [µM]
COc1nc(N)c2ccn(COCCO)c2n1 | > 100
CS(=O)(=O)c1nc(N)c2ccn(COCCO)c2n1 | > 100
Nc1nc(N)c2ccn(COCCO)c2n1 | > 100
CSc1nc(Cl)c2ccn(COCCOC(C)=O)c2n1 | > 100
CC(=O)Nc1nc(Cl)c2ccn(COCCO)c2n1 | > 100
Nc1nc(O)nc2c1ccn2COCCO | > 100

The remaining lines, values ahead:

IC50 [µM] | SMILES
> 100 | CSc1nc(N)c2ccn(COCCO)c2n1
> 100 | Nc1ncnc2c1ccn2COCCO
> 100 | Nc1nc(Cl)nc2c1ccn2COCCO
> 100 | CSc1nc(Cl)c2ccn(COCCO)c2n1
> 100 | CC(=O)OCCOCn1ccc2c(Cl)nc(Cl)nc21
> 100 | OCCOCn1ccc2c(Cl)nc(Cl)nc21

System: not listed separately
Test: Average percent inhibition of DNA, RNA, and protein synthesis determined in KB cells
Format: functional, cell-based
Conditions: Homo sapiens
Method in brief: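 KB cells (human oral epidermoid carcinoma) grown in MEM(H) with 5% FBS. Cytotoxicity was measured as inhibition of radioactive precursor incorporation into DNA, RNA and protein. An I50 for each was obtained by linear regression against log concentration, and the three I50 values were averaged. The highest concentration tested was 100 μM.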

IC50 [µM] | SMILES
> 100 | Nc1ncnc2c1ccn2COCCO
33 | CSc1nc(Cl)c2ccn(COCCOC(C)=O)c2n1
112 | CC(=O)Nc1nc(Cl)c2ccn(COCCO)c2n1
> 100 | Nc1nc2c(ncn2COCCO)c(=O)[nH]1 [ACYCLOVIR]

SMILES | IC50 [µM]
Nc1nc2c(ncn2COC(CO)CO)c(=O)[nH]1 [GANCICLOVIR] | 1000

System: not listed separately
Test: The compound was tested for cytotoxicity against BSC-1 cells
Format: functional, cell-based
Conditions: Cercopithecidae
Method in brief: as §1

SMILES | IC50 [µM]
CSc1nc(Cl)c2ccn(COCCOC(C)=O)c2n1 | > 100
